# Results as given in ChEMBL document CHEMBL1143918, “Novel coumarin glycoside and phenethyl vanillate from Notopterygium forbesii and their binding affinities for opioid and dopamine receptors” (Bioorg Med Chem, 2008).
# Assays:
# Assay type in all cases: cell-based
# D(1A) dopamine receptor = D(1A) dopamine receptor (Rattus norvegicus, UniProt P18901); test: Displacement of [3H]SCH-23390 from rat HA-tagged D1 dopamine receptor expressed in CHO cells
# Procedure, shortened: (§1)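 Membranes from CHO cells stably expressing HA-tagged rat D1 receptor; cells grown in DMEM/F12 with 10% fetal calf serum and hygromycin B at 37°C, 5% CO2. Binding: 0.2 nM [3H]SCH23390 in 50 mM Tris-HCl, 1 mM EGTA, pH 7.4, room temperature, 1 h, duplicate. Fluphenazine (10 μM) defined nonspecific binding. Screened at 10 μM; compounds displacing >50% taken to Ki from competition curves.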
# [1] = target: Delta-type opioid receptor (Mus musculus, UniProt P32300); test: Displacement of [3H]diprenorphine from mouse delta opioid receptor expressed in CHO cells
# Delta-type opioid receptor, sequence (P32300 whole entry): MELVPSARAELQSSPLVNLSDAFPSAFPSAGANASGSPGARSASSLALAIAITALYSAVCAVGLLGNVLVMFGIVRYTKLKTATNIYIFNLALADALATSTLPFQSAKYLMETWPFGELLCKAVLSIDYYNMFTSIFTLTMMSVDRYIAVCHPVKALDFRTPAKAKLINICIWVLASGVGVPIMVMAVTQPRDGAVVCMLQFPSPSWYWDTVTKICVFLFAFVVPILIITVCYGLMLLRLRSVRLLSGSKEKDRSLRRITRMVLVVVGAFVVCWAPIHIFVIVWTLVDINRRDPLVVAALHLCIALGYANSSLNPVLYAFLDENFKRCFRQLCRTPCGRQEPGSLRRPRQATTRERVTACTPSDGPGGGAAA
# Procedure, shortened: (§2)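 Competitive inhibition of [3H]diprenorphine binding to human KOR, rat MOR or mouse DOR stably expressed in CHO cells. Compounds screened at 10 μM; those displacing >50% were tested over a concentration range and Ki calculated from competitive inhibition curves.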
# [2] = target: Kappa-type opioid receptor (Homo sapiens, UniProt P41145); test: Displacement of [3H]diprenorphine from human kappa opioid receptor expressed in CHO cells; procedure, shortened: as §2
# Kappa-type opioid receptor, sequence (P41145 whole entry): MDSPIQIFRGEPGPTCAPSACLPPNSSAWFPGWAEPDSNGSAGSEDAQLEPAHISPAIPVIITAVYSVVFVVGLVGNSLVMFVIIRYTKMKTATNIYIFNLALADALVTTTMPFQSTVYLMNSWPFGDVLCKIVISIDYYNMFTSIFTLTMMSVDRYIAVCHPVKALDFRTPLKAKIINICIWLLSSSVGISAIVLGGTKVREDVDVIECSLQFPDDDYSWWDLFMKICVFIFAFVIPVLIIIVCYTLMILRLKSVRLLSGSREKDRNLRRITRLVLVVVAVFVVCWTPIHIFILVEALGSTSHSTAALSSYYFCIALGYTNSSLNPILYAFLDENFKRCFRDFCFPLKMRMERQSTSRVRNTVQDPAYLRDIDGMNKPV
# Mu-type opioid receptor = Mu-type opioid receptor (Rattus norvegicus, UniProt P33535); test: Displacement of [3H]diprenorphine from rat mu opioid receptor expressed in CHO cells; procedure, shortened: as §2
# Mu-type opioid receptor, sequence (P33535 whole entry): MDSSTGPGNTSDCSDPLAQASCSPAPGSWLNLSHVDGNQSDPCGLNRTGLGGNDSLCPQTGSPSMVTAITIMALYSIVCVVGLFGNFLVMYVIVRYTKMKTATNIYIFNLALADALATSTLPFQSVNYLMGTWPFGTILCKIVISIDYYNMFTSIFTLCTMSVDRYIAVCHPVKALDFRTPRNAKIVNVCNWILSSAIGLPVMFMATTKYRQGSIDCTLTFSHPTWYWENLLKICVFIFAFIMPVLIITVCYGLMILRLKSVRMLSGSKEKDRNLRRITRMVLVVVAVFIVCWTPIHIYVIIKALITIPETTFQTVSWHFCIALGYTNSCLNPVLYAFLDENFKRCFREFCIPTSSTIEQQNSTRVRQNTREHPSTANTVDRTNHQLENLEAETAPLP
# [3] = target: D(1A) dopamine receptor (Rattus norvegicus) (UniProt P18901); test: Displacement of [3H]SCH-23390 from rat HA-tagged D1 dopamine receptor expressed in CHO cells at 10 uM; procedure, shortened: as §1
# D(1A) dopamine receptor (Rattus norvegicus), sequence (P18901 whole entry): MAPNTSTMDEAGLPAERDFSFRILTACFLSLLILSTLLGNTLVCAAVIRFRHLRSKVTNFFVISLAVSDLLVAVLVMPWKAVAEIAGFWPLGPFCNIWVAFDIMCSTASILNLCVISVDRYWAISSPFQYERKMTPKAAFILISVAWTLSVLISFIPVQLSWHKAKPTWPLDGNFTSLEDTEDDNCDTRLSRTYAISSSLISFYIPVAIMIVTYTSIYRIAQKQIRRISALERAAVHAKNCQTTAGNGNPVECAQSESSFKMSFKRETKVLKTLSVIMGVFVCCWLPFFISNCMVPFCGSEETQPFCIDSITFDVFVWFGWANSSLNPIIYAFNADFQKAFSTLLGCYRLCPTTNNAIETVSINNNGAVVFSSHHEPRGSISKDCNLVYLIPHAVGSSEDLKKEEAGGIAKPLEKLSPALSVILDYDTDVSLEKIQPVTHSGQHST
# D(1A) dopamine receptor, sequence (P18901 whole entry): as above
compound,measurement,setting,value
CC(C)=CC(O)C/C(C)=C/COc1ccc2ccc(=O)oc2c1 (centres undefined) [ANISOCOUMARIN H],Ki,D(1A) dopamine receptor,> 10 µM
same,Ki,[1],> 10 µM
same,Ki,[2],2.6 µM
same,Ki,Mu-type opioid receptor,> 10 µM
CC(C)=CC(O)C/C(C)=C/COc1c2ccoc2cc2oc(=O)ccc12 (centres undefined) [NOTOPTEROL],Ki,D(1A) dopamine receptor,1.42 µM
same,Ki,[1],> 10 µM
same,Activity,[3],> 50%
same,Ki,[2],> 10 µM
same,Ki,Mu-type opioid receptor,> 10 µM
C=C[C@@H](O)C#CC#C[C@@H](O)/C=C\CCCCCCC [FALCARINDIOL],Ki,D(1A) dopamine receptor,0.192 µM
same,Ki,[1],1.1 µM
same,Activity,[3],> 50%
same,Ki,[2],2.51 µM
same,Ki,Mu-type opioid receptor,1.13 µM
